Source: PubChem (Broad Institute)
INS-1E rescue: preserves ATP levels in cytokine-treated INS-1E cells; INS-1E cytokine-induced death, ATP luminescence, 48 h; normalised: neutral wells 0, positive control 100; protection from cytokine-induced ATP loss, % at 10 µM; 0.1% of 20,000 active;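 active = mean replicate protection from cytokine-induced ATP loss at least 50% and at least 75% of replicates each reaching 50%; inconclusive = meets only one of the two criteria, mean or replicate share; inactive = fails both the mean and replicate share criteria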
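Test system: INS-1E rat cells | Quantity: 8000 cells per well | Medium: Phenol-red-free RPMI with 5% fetal bovine serum | Reagent: Cytokine cocktail of IFN-γ, TNF-α and IL-1β | Doses: One compound concentration, pin transfer | Timing: 48 h co-treatment, 10 min post-lysis read | Technique: Luminescent ATP assay (CellTiter-Glo)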
A1 apoptosis 2: compounds inhibiting A1, read as caspase activation; caspase activation, % (test concentration not listed); 24,000 tested, under 10 active; MEF A1-2A-BIM cells, caspase-Glo luminescence, 3 h; percent of clofoctol response, DMSO zero; in the data active = caspase activation above about 5.9%; inconclusive = no clear call, values can overlap the other calls; inactive = below about 2.2%
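Material: mouse embryonic fibroblasts co-expressing A1 and BIM (A1-2A-BIM), primed for A1 dependence / Quantity: 2500 cells/well / Buffer or medium: RPMI-1640 growth medium with 10% FBS / Doses: 50 nL compound per well, pinned / Schedule: 3 h compound exposure at 37 °C / Signal: Caspase-Glo luminescence (DEVD substrate) / Measure: Caspase-3/7 activation, seen as rise in luminescence signal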
T cruzi intra: intracellular Trypanosoma cruzi inhibition; intracellular Trypanosoma cruzi in host cells, plate reader; activity score (inhibition), % at 5.01 µM; 4.9% of 22,000 active; in the data active = activity score above about 55%; inconclusive = no clear call, values can overlap the other calls;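 also: parasites and compound incubated about four days before reading; 0% = median of neutral control wells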
* marks the source's active call; other numbers are inactive results; ? = inconclusive; nt = not tested or not shown. Many of the other results were omitted from the sample, so hits are more common in it than they were.

SMILES	INS-1E rescue	A1 apoptosis 2	T cruzi intra
COc1ccc(NC(=O)N(C)C[C@@H]2Oc3ncc(C#CC(C)(C)O)cc3C(=O)N([C@H](C)CO)C[C@@H]2C)cc1	nt	-1	-5
COc1cccc(/C=C2\SC(=S)N(CCCC(=O)O)C2=O)c1	nt	-2	nt
O=C(Nc1ccccc1[N+](=O)[O-])c1ccc(CNc2nccc(-c3cccnc3)n2)cc1	nt	1	nt
COc1ccc(CN(C)C[C@@H]2OCCCC[C@H](C)Oc3ccc(NS(=O)(=O)c4ccc(Cl)cc4)cc3C(=O)N([C@@H](C)CO)C[C@@H]2C)cc1	nt	0	nt
[N-]=[N+]=NCc1ccccc1C[C@]1(C(=O)N2CCCCC2)COC(c2ccc(OCCCO)cc2)=N1	nt	1	nt
C[C@@H]1CCCCO[C@@H](CN(C)Cc2ccc(Cl)c(Cl)c2)[C@@H](C)CN([C@@H](C)CO)C(=O)c2cc(NC(=O)Nc3cccc4ccccc34)ccc2O1	nt	1	nt
COc1ccc(NC(=O)N(C)C[C@H]2OCCCC[C@@H](C)Oc3ccc(NC(=O)Nc4ccc(C(F)(F)F)cc4)cc3C(=O)N([C@H](C)CO)C[C@@H]2C)cc1	-19	0	57*
C[C@H]1CN([C@@H](C)CO)C(=O)Cc2cc(NC(=O)Nc3ccccc3)ccc2O[C@H]1CN(C)Cc1ccc(Oc2ccccc2)cc1	-16	nt	-4
C[C@@H]1CN([C@@H](C)CO)C(=O)c2cccc(NS(C)(=O)=O)c2O[C@@H]1CN(C)Cc1ccc(C(=O)Nc2ccccc2N)cc1	35	0	28
C[C@H]1CN([C@@H](C)CO)C(=O)c2cc(NC(=O)Nc3cccc4ccccc34)ccc2O[C@H]1CN(C)Cc1ccccc1	-5	1	-16
O=C(NO)c1cccc(C(=O)N/N=C/c2ccccc2OCCO)c1	10	-1	-13
C[C@H](CO)N1C[C@H](C)[C@@H](CN(C)Cc2ccc(Oc3ccccc3)cc2)Oc2c(NC(=O)c3ccncc3)cccc2C1=O	-2	0	66*
C[C@@H]1CCCCO[C@H](CN(C)Cc2ccc(C(F)(F)F)cc2)[C@@H](C)CN([C@H](C)CO)C(=O)c2cc(NC(=O)Nc3ccc(F)cc3)ccc2O1	7	nt	71*
C[C@H](CO)N1C[C@H](C)[C@H](CN(C)C(=O)Nc2ccc3c(c2)OCO3)Oc2ncc(C#Cc3ccc(C(F)(F)F)cc3)cc2C1=O	nt	0	83*
Cc1cc(C(=O)Nc2cccc3c2O[C@@H](CN(C)C(=O)Nc2ccccc2)[C@@H](C)CN([C@H](C)CO)C3=O)n(C)n1	4	-1	61*
COc1ccc(NC(=O)Nc2cccc3c2O[C@@H](CN(C)Cc2ccc(C(=O)Nc4ccccc4N)cc2)[C@@H](C)CN([C@@H](C)CO)C3=O)cc1	-23	-1	39
C[C@H](CO)N1C[C@H](C)[C@H](CN(C)C(=O)Nc2ccccc2)Oc2ncc(C#Cc3cccc(F)c3)cc2C1=O	-13	0	30
C[C@@H]1CN([C@H](C)CO)C(=O)c2cccc(NC(=O)Nc3ccc4c(c3)OCO4)c2O[C@@H]1CN(C)Cc1ccc(Oc2ccccc2)cc1	-9	nt	4
O=C(O)CCCCCCC(=O)N/N=C/c1ccc(-c2cccc(Cl)c2)o1	22	nt	4
CC(C)(C)OC(=O)Nc1cccc(/C=N/NC(=O)CCCCC(=O)NO)c1	21	nt	5
C[C@@H]1CCCCO[C@H](CN(C)Cc2ccccc2)[C@@H](C)CN([C@H](C)CO)C(=O)c2cc(NC(=O)Nc3ccc(C(F)(F)F)cc3)ccc2O1	-18	0	71*
C[C@H](CO)N1C[C@H](C)[C@H](CN(C)C(=O)NC2CCCCC2)Oc2ncc(C#Cc3ccccc3)cc2C1=O	nt	?	52
C[C@@H]1CN([C@@H](C)CO)C(=O)Cc2cc(NS(=O)(=O)c3ccc(Cl)cc3)ccc2O[C@H]1CN(C)Cc1ccc(Cl)c(Cl)c1	nt	-1	nt
C[C@@H]1CN([C@H](C)CO)C(=O)Cc2cc(NC(=O)C3CCCCC3)ccc2O[C@H]1CN(C)Cc1ccc(Oc2ccccc2)cc1	-75	nt	76*
C[C@@H]1CN([C@H](C)CO)C(=O)c2cc(NC(=O)Nc3cccc4ccccc34)ccc2O[C@H]1CN(C)Cc1ccc(Cl)c(Cl)c1	-34	-1	58*
SMILES	INS-1E rescue	A1 apoptosis 2	T cruzi intra
C[C@H]1CN([C@@H](C)CO)C(=O)c2cccc(NC(=O)Nc3ccc(C(F)(F)F)cc3)c2O[C@@H]1CN(C)C(=O)Nc1ccc(C(F)(F)F)cc1	-58	0	47
Cc1ccc(S(=O)(=O)Nc2ccc3c(c2)CC(=O)N([C@@H](C)CO)C[C@@H](C)[C@@H](CN(C)Cc2ccc(-c4ccccc4)cc2)O3)cc1	-9	-1	71*
C[C@@H]1CN([C@@H](C)CO)C(=O)c2cc(NC(=O)Nc3cccc4ccccc34)ccc2O[C@@H]1CN(C)Cc1ccc(Oc2ccccc2)cc1	-57	0	57*
C[C@@H]1CN([C@@H](C)CO)C(=O)Cc2cc(NC(=O)Cc3cn(C)c4ccccc34)ccc2O[C@@H]1CN(C)Cc1ccc(C(=O)Nc2ccccc2N)cc1	nt	0	nt
C[C@H]1CN([C@@H](C)CO)C(=O)Cc2cc(NS(=O)(=O)c3ccc(F)cc3)ccc2O[C@@H]1CN(C)Cc1ccc(Oc2ccccc2)cc1	-19	2	66*
O=C(CCCCCCC(=O)NN=C1CCCC1)NO	nt	0	nt
C[C@@H]1CN([C@H](C)CO)C(=O)c2cc(NC(=O)Nc3cccc4ccccc34)ccc2O[C@@H]1CN(C)Cc1ccc(Cl)c(Cl)c1	-12	nt	54
C[C@H]1CN([C@@H](C)CO)C(=O)Cc2cc(NS(=O)(=O)c3ccc(Cl)cc3)ccc2O[C@@H]1CN(C)S(=O)(=O)c1cccs1	12	nt	-33
C[C@@H]1CN([C@@H](C)CO)C(=O)c2cc(NS(=O)(=O)c3cccs3)ccc2O[C@H]1CN(C)S(=O)(=O)c1ccc(F)cc1	5	1	62*
C[C@H]1CN([C@@H](C)CO)C(=O)Cc2cc(NC(=O)Nc3ccc(F)cc3)ccc2O[C@H]1CN(C)Cc1ccccc1	-10	1	25
COC(=O)CCCCCCC(=O)N/N=C/c1cc(Cl)cc(Cl)c1O	17	nt	20
C[C@@H]1CCCCO[C@@H](CN(C)Cc2ccc(Cl)c(Cl)c2)[C@@H](C)CN([C@H](C)CO)C(=O)c2cc(NC(=O)c3ccccc3)ccc2O1	-43	-1	65*
C[C@@H]1CN([C@@H](C)CO)C(=O)c2cc(NC(=O)Nc3cccc4ccccc34)ccc2O[C@@H]1CN(C)Cc1ccc(C(F)(F)F)cc1	nt	nt	59*
C=CC[C@@]1(C(=O)N(C)C)N=C(c2ccc(OCCCO)cc2)O[C@@H]1c1ccccc1	nt	0	nt
C[C@@H]1CN([C@@H](C)CO)C(=O)c2cc(NC(=O)Nc3ccc(C(F)(F)F)cc3)ccc2O[C@@H]1CN(C)Cc1ccc(Cl)c(Cl)c1	-46	0	75*
C[C@H](CO)N1C[C@H](C)[C@H](CN(C)Cc2ccc3c(c2)OCO3)Oc2c(NC(=O)c3ccncc3)cccc2C1=O	-1	2	64*
C[C@@H]1CN([C@H](C)CO)C(=O)c2cc(NC(=O)Nc3cccc4ccccc34)ccc2O[C@H]1CN(C)Cc1ccc(Oc2ccccc2)cc1	nt	1	53
COCCOC(=O)N1C(=O)[C@@]2(c3cc(C#CC4=CCCCC4)ccc31)[C@H](C(=O)N1CCN(c3ncccn3)CC1)[C@H]1C(=O)O[C@H](c3ccccc3)[C@H](c3ccccc3)N1[C@@H]2c1ccc(O)cc1	nt	0	nt
O=C(NO)c1ccc(C(=O)N/N=C/c2ccc(F)c(Oc3ccccc3)c2)cc1	14	0	0
C[C@@H]1CN([C@H](C)CO)C(=O)c2cc(NS(C)(=O)=O)ccc2O[C@@H]1CN(C)S(=O)(=O)c1ccccc1	6	nt	-20
